We go through nine compounds from ChEMBL document CHEMBL1138918, “Discovery of potent and orally available malonyl-CoA decarboxylase inhibitors as cardioprotective agents” (J Med Chem, 2006).

For data set [1], the species on record is Rattus norvegicus. Kind of data set: Increase in glucose oxidation rate in rat heart at 10 uM relative to control. The data set is classed as functional. The method in brief: (§1)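 Isolated working rat hearts; glucose oxidation rate expressed as ratio of compound-treated to 0.05% DMSO vehicle control, n = 8 hearts; test concentration 10 µM, or 1 µM where stated.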

For data set [2], the species on record is Rattus norvegicus. Kind of data set: Cardioprotective activity in global ischemia-reperfusion rat model. Format: functional, organism-based. The method in brief: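 Isolated rat hearts perfused aerobically 30 min, then 30 min global no-flow ischemia and 60 min aerobic reperfusion; compound at 1 µM added to perfusate either before ischemia or at onset of reperfusion.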

Data set [3] in a line: Oral bioavailability in Sprague-Dawley rat at 10 mg/kg, iv and po. Format: ADME, organism-based. As to conditions: in vivo. In a few lines:
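Rats dosed iv and po; F computed as ratio of dose-normalized oral to iv plasma AUC over the same time frame.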

For data set [4], the species on record is Rattus norvegicus. Kind of data set: Increase in glucose oxidation rate in rat heart at 1 uM relative to control. Format: functional. In a few lines:
as §1

Data set [5] in a line: Tmax in Sprague-Dawley rat at 10 mg/kg, po. Conditions: in vivo. Format: ADME, organism-based. More on the design: dose 10 mg/kg, route oral.
Data set [6] can be described thus: Cmax in Sprague-Dawley rat at 10 mg/kg, po. Format: ADME, organism-based. More on the design: dose 10 mg/kg, route oral. Conditions: in vivo.
Data set [7] is described as follows: Half life in Sprague-Dawley rat at 10 mg/kg, iv. The data set is classed as ADME, organism-based. The arrangement: dose 10 mg/kg, route intravenous. As to conditions: in vivo.
In data set [8] the test system is Rattus norvegicus. Kind of data set: Volume of distribution in Sprague-Dawley rat at 10 mg/kg, iv or po. Format: ADME, organism-based. The arrangement: dose 10 mg/kg, route oral. As to conditions: in vivo.

Active and inactive are the calls of the source. The rule behind the calls is not given here.

With `CC(C)(C)OC(=O)CCNC(=O)C1=NOC(C(O)(C(F)(F)F)C(F)(F)F)C1` (stereo unspecified), in data set [1], the Activity was 4.54%.

Compound `CC(C)(C)OCCCNC(=O)C1=NOC(C(O)(C(F)(F)F)C(F)(F)F)C1` (stereo unspecified) had an Activity in data set [1] of 5.42%.

With `C[C@@H](CC(=O)OC(C)(C)C)NC(=O)C1=NOC(C(O)(C(F)(F)F)C(F)(F)F)C1` (stereo partly specified), the Activity in data set [1] was 5.01%.

With `CC(C)C[C@@H](CC(=O)OC(C)(C)C)NC(=O)C1=NOC(C(O)(C(F)(F)F)C(F)(F)F)C1` (stereo partly specified), the Activity in data set [1] came to 3.24%.

Consider `CC(C)CCCC(C)NC(=O)C1=NOC(C(O)(C(F)(F)F)C(F)(F)F)C1` (stereo unspecified), for which the Activity in data set [1] came out at 1.26%.

Turning to `CC(CC(=O)OC(C)(C)C)NC(=O)C1=NOC(C(O)(C(F)(F)F)C(F)(F)F)C1` (stereo unspecified), in data set [2], the outcome was Active. Also, the bioavailability in data set [3] is 74%. Besides, the Activity in data set [1] is 7.32%; in data set [4], 3.07%. Besides, in data set [5], the Tmax is 0.5 h. This compound also showed a Cmax in data set [6] of 2680 ng/mL. Further, the half-life in data set [7] was 2.3 h. This compound also showed a Vss in data set [8] of 2.193 L/kg.

In turn, `CC(C)CN(CC(C)C)C(=O)C1=NOC(C(O)(C(F)(F)F)C(F)(F)F)C1` (stereo unspecified) gave an Activity in data set [1] of 2.11%.

`CC(C)CC(CC(=O)OC(C)(C)C)NC(=O)C1=NOC(C(O)(C(F)(F)F)C(F)(F)F)C1` (stereo unspecified) registered an Activity in data set [1] of 4.28%.

Compound `CCCCCC(C)NC(=O)C1=NOC(C(O)(C(F)(F)F)C(F)(F)F)C1` (stereo unspecified) registered an Activity in data set [1] of 0.8%.
